Test results as given in ChEMBL document CHEMBL6083194, “Discovery and evaluation of 3-(2-isocyanobenzyl)-1H-indole derivatives as potential quorum sensing inhibitors for the control of Pseudomonas aeruginosa infections in vitro” (RSC Med Chem, 2024).
Converted amounts (≈) assume the structure as drawn. The source made the active and inactive calls. No cut-off for these calls is given here.

How the values were obtained:
Pseudomonas aeruginosa [1] = assay: Inhibition of pyocyanin production in Pseudomonas aeruginosa PAO1 at 1/2 time MIC incubated for 18 hrs; type: functional
Outline: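 Overnight PAO1 in LB diluted to OD600 = 0.05, subcultured 5–7 h to mid-log, rediluted to OD600 = 0.05. 5 mL with compound grown 18 h at 37 °C, 200 rpm. Supernatant extracted with 3 mL chloroform, back-extracted into 0.2 M HCl, absorbance at 520 nm.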

Pseudomonas aeruginosa [2] = assay: Inhibition of biofilm formation in Pseudomonas aeruginosa PAO1 at 1/2 times MIC incubated for 24 hrs crystal violet staining based SEM assay; type: functional
[3] = Inhibition of quorum sensing system in Pseudomonas aeruginosa PAO1
Outline: (§1)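 Plate screen. CV026 grown overnight in LB with 50 μg ml−1 kanamycin; 15 μl seeded into 15 ml LB agar (1.0% agarose) containing 20 μM C4-HSL. PAO1 plates run in parallel. Test colonies inoculated by toothpick, incubated overnight at 37 °C. Ring of colourless viable cells around the colony scored as inhibition.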

Pseudomonas aeruginosa [4] = assay: Inhibition of biofilm formation in Pseudomonas aeruginosa PAO1 incubated for 24 hrs crystal violet staining based SEM assay; type: functional, organism-based
Pseudomonas aeruginosa [5] = assay: Antibacterial activity against Pseudomonas aeruginosa PAO1 by serial dilution method; type: functional
Outline: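 PAO1 in LB, 37 °C. MIC by CLSI 2-fold serial dilution in Mueller–Hinton broth, inoculum 1–5 × 10^5 CFU mL−1, DMSO stocks. Growth curves: overnight culture diluted to OD600 = 0.05, subcultured to mid-log, rediluted to OD600 = 0.05, 3 mL with compound; OD620 read at 1, 3, 5, 7, 9, 11 and 24 h at 37 °C; DMSO negative control.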

Pseudomonas aeruginosa [6] = assay: Inhibition of rhamnolipid production in Pseudomonas aeruginosa PAO1 at 1/2 to 1/4 times MIC by orcinol method; type: functional, organism-based
Outline: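 Overnight PAO1 diluted 1:100 into LB with compound, 37 °C, 180 rpm; DMSO control. Supernatant (100 μL) mixed with 900 μL 0.19% orcinol in 53% H2SO4, heated 30 min at 80 °C, cooled, read at 421 nm.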

[7] = Inhibition of quorum sensing system in Chromobacterium violaceum CV026; outline: as §1
Pseudomonas aeruginosa [8] = assay: Inhibition of biofilm formation in Pseudomonas aeruginosa PAO1 at 1/4 times MIC incubated for 24 hrs crystal violet staining based SEM assay; type: functional

Structure (SMILES)	inhibition (Pseudomonas aeruginosa [1])	inhibition (INH) (Pseudomonas aeruginosa [2]) [%]	inhibition [3]	inhibition (Pseudomonas aeruginosa [4])	inhibition (INH) (Pseudomonas aeruginosa [1]) [%]	MIC (Pseudomonas aeruginosa [5]) [µg/mL]	inhibition (Pseudomonas aeruginosa [6])	inhibition [7]	inhibition (INH) (Pseudomonas aeruginosa [8]) [%]
N#Cc1ccccc1Cc1c[nH]c2cc(Cl)ccc12	Active	26	Active	Dose-dependent-effect	–	–	–	–	–
Cc1ccc(Cc2c[nH]c3ccccc23)c(C#N)c1	–	1	Active; Strong Inhibition Observed	Dose-dependent-effect	60	–	–	–	–
N#Cc1cccc(Cl)c1Cc1c[nH]c2ccccc12	Active; Showed Higher Activity Than Positive Control Rsv	4	Active; Strong Inhibition Observed	Dose-dependent-effect	–	24 (≈ 90 µM)	Active	Active; Showed Higher Activity	–
N#Cc1ccccc1Cc1c[nH]c2ccc(Cl)cc12	Active	11	Active	Dose-dependent-effect	–	–	–	Active; Showed Higher Activity	–
Cn1cc(Cc2ccccc2C#N)c2ccccc21	Active	–	–	Dose-dependent-effect	–	–	–	–	–
Cc1[nH]c2ccccc2c1CCc1ccccc1C#N	Active	–	Active; Strong Inhibition Observed	Dose-dependent-effect	–	–	–	Active	–
N#Cc1ccc(Br)cc1Cc1c[nH]c2ccccc12	Active	21	Active	Dose-dependent-effect	–	–	–	Active	–
N#Cc1ccccc1Cc1c[nH]c2ccc(Br)cc12	–	39	Active; Strong Inhibition Observed	Dose-dependent-effect	64	–	–	Active; Showed Higher Activity	–
N#Cc1ccccc1Cc1ccccc1	Active	–	–	Dose-dependent-effect	–	–	–	–	–
CC(c1ccccc1C#N)c1c[nH]c2ccccc12 (configuration not stated)	Active	–	Active; Strong Inhibition Observed	Dose-dependent-effect	–	–	–	–	–
Cc1ccc2c(Cc3ccccc3C#N)c[nH]c2c1	Active; Showed Higher Activity Than Positive Control Rsv	7	Active	Dose-dependent-effect	–	–	–	Active; Showed Higher Activity	–
N#CCCc1c[nH]c2ccccc12	Active	–	Active; Strong Inhibition Observed	Dose-dependent-effect	–	–	–	Active; Showed Higher Activity	9
Nc1ccccc1Cc1c[nH]c2ccccc12	Active; Showed Higher Activity Than Positive Control Rsv	–	–	Dose-dependent-effect	–	–	–	Active; Showed Higher Activity	–
N#Cc1cccc(F)c1Cc1c[nH]c2ccccc12	Active	49	Active; Strong Inhibition Observed	Dose-dependent-effect	–	–	–	Active; Showed Higher Activity	–
N#Cc1ccccc1Cc1c[nH]c2ccccc12	Active; Showed Higher Activity Than Positive Control Rsv	38	Active; Strong Inhibition Observed	Dose-dependent-effect	–	96 (≈ 413 µM)	Active	Active; Showed Higher Activity	15
Cc1ccc2[nH]cc(Cc3ccccc3C#N)c2c1	Active	50	Active	Dose-dependent-effect	–	–	–	Active	–
Cc1c(Cc2ccccc2C#N)c2ccccc2n1C(=O)OC(C)(C)C	Active	–	–	Dose-dependent-effect	–	–	–	–	–

Structure (SMILES)	inhibition (Pseudomonas aeruginosa [1])	inhibition (INH) (Pseudomonas aeruginosa [2]) [%]	inhibition [3]	inhibition (Pseudomonas aeruginosa [4])	inhibition (INH) (Pseudomonas aeruginosa [1]) [%]	MIC (Pseudomonas aeruginosa [5]) [µg/mL]	inhibition (Pseudomonas aeruginosa [6])	inhibition [7]	inhibition (INH) (Pseudomonas aeruginosa [8]) [%]
N#Cc1ccccc1Cc1c[nH]c2cccc(F)c12	Active	35	–	Dose-dependent-effect	–	–	–	–	–
CC(C)(C)OC(=O)n1c(-c2ccccc2)c(Cc2ccccc2C#N)c2ccccc21	Active; Showed Higher Activity Than Positive Control Rsv	–	–	Dose-dependent-effect	–	–	–	–	–
N#Cc1c(Cl)cccc1Cc1c[nH]c2ccccc12	Active	1	Active; Strong Inhibition Observed	Dose-dependent-effect	–	–	–	Active	–
COc1cccc2[nH]cc(Cc3ccccc3C#N)c12	Active	21	Active; Strong Inhibition Observed	Dose-dependent-effect	–	–	–	–	–
CCOC(=O)C(C#N)c1c[nH]c2ccccc12 (configuration not stated)	Active	–	–	Dose-dependent-effect	–	–	–	Active	–
Cc1[nH]c2ccccc2c1Cc1ccccc1C#N	Active	13	Active	Dose-dependent-effect	–	–	–	–	–
N#Cc1ccccc1Cc1c[nH]c2cc(Br)ccc12	Active	21	–	Dose-dependent-effect	–	–	–	–	–
Cc1cccc2c(Cc3ccccc3C#N)c[nH]c12	Active	40	Active	Dose-dependent-effect	–	–	–	Active; Showed Higher Activity	–
Cc1ccc(C#N)c(Cc2c[nH]c3ccccc23)c1	Active	24	Active; Strong Inhibition Observed	Dose-dependent-effect	–	–	–	–	–
CCOC(=O)C(C#N)Cc1c[nH]c2ccccc12 (configuration not stated)	Active	–	Active; Strong Inhibition Observed	Dose-dependent-effect	–	–	–	–	–
N#Cc1ccc(F)cc1Cc1c[nH]c2ccccc12	Active; Showed Higher Activity Than Positive Control Rsv	19	Active; Strong Inhibition Observed	Dose-dependent-effect	–	12 (≈ 47.9 µM)	Active	Active	–
Cc1cccc2[nH]cc(Cc3ccccc3C#N)c12	Active; Showed Higher Activity Than Positive Control Rsv	17	Active	Dose-dependent-effect	–	–	–	Active; Showed Higher Activity	–
N#Cc1cc(F)ccc1Cc1c[nH]c2ccccc12	Active; Showed Higher Activity Than Positive Control Rsv	19	Active; Strong Inhibition Observed	Dose-dependent-effect	–	48 (≈ 192 µM)	Active	Active; Showed Higher Activity	–
Cc1cccc(Cc2c[nH]c3ccccc23)c1C#N	Active	27	Active; Strong Inhibition Observed	Dose-dependent-effect	–	–	–	Active; Showed Higher Activity	–
N#Cc1ccc(Cl)cc1Cc1c[nH]c2ccccc12	Active	56	Active	Dose-dependent-effect	–	–	–	–	–
CCc1ccccc1C#N	Active	–	–	Dose-dependent-effect	–	–	–	Active; Showed Higher Activity	12
